What was measured:
[1] = lowest concentration at which glucose utilized was greater than or equal to 140% of control value tested in a glucose utilization L6 myocyte in vitro assay; format: functional, Rattus norvegicus
Method in brief: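 Differentiated rat L6 myotubes (day 11 or 13 after plating) exposed 20 h to compound in serum-free DMEM with 15 mM glucose and 1% final DMSO. Tested in quadruplicate at 3, 10, 30, 100, 300 µM. Glucose left in the medium read by glucose oxidase. Value is the lowest concentration giving at least 40% more utilization than control.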

[2] = test system: Mus musculus; assay: In vivo lowering of blood glucose levels in diabetic obese ob/ob mice, measuring postprandial blood glucose level on day 3 after 2 hours at 300 uM/kg oral dose; format: functional
Method in brief: (§1)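 Adult male C57BL ob/ob mice, fed, grouped (6/group) and matched for blood glucose on day 0; mice under 150 mg/dL excluded. Oral dosing in the morning on days 1-3, vehicle 0.5% CMC with 0.2% Tween-80. Significance versus vehicle.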

[3] = test system: Mus musculus; assay: In vivo lowering of blood glucose levels in diabetic obese ob/ob mice by measuring postprandial blood glucose level on day 3 after 4 hours at 300 uM/kg oral dose; format: functional; method in brief: as §1
[4] = test system: Mus musculus; assay: In vivo lowering of blood glucose levels in diabetic obese ob/ob mice by measuring postprandial blood glucose level on day 3 after 8 hours at 300 uM/kg oral dose; format: functional; method in brief: as §1
[5] = test system: Mus musculus; assay: In vivo lowering of blood glucose levels in diabetic obese ob/ob mice, measuring postprandial blood glucose level on day1 after 2 hours at 300 uM/kg oral dose; format: functional; method in brief: as §1
[6] = test system: Mus musculus; assay: In vivo lowering of blood glucose levels in diabetic obese ob/ob mice by measuring postprandial blood glucose level on day1 after 4 hours at 300 uM/kg oral dose; format: functional; method in brief: as §1

Compound	Lowest effective concentration for glucose utilization ≥140% of control [1]	Efficacy [2]	Efficacy [3]	Efficacy [4]	Efficacy [5]	Efficacy [6]
O=C1CCC[C@]2(c3ccccc3)O[C@H](COc3ccc(Cl)cc3)CN12	30 µM	10%	50%	54%	42%	29%
O=C1CC[C@]2(c3ccc4c(c3)CCc3ccccc3-4)O[C@H](COc3ccc(Cl)cc3)CN12	30 µM	51%	56%	45%	31%	38%
COC(=O)N1C[C@H](COc2ccc(Cl)cc2)O[C@@H]1c1ccc(Cl)c(Cl)c1	30 µM	25%	19%	-9%	13%	40%
O=C1CC[C@]2(c3ccc4ccccc4c3)O[C@H](COc3ccc(Cl)cc3)CN12	30 µM	49%	62%	39%	21%	37%
O=C1CC[C@]2(c3ccc(Cl)cc3)S[C@H](COc3ccc(Cl)cc3)CN12	>300 µM	-11%	9%	11%	28%	14%
CC(=O)N1C[C@H](COc2ccc(Cl)cc2)O[C@@H]1c1ccc(Cl)cc1	100 µM	42%	54%	54%	10%	0%
CC(=O)N1C[C@@H](COc2ccc(Cl)cc2)O[C@@H]1c1ccc(Cl)c(Cl)c1	30 µM	69%	70%	61%	8%	26%
O=C1CC[C@]2(c3ccc(Oc4ccccc4)cc3)O[C@H](COc3ccc(Cl)cc3)CN12	10 µM	2%	-25%	-3%	-29%	-6%
OCc1cc(-c2ccc(Oc3ccccc3)cc2)no1	30 µM	56%	14%	24%	14%	15%
